Measurements taken from ChEMBL document CHEMBL1138488, “Synthesis and biological evaluation of 3,3-difluoropyridine-2,4(1H,3H)-dione and 3-deaza-3-fluorouracil base and nucleoside derivatives” (J Med Chem, 2009).
Calls of active or inactive are those of the source. No cut-off for these calls is given here.

Key:
[1] = system: Human alphaherpesvirus 1; experiment: Antiviral activity against HSV1 KOS infected in HEL cells assessed as virus-induced cytopathic effect at <=100 uM; assay type: functional, organism-based
[2] = system: Human alphaherpesvirus 1; experiment: Antiviral activity against acyclovir-resistant […] kinase-deficient HSV1 KOS infected in HEL cells assessed as virus-induced cytopathic effect at <=100 uM; assay type: functional, organism-based
[3] = system: Human alphaherpesvirus 2; experiment: Antiviral activity against HSV2 strain G infected in HEL cells assessed as virus-induced cytopathic effect at <=100 uM; assay type: functional, organism-based
[4] = system: Human alphaherpesvirus 3; experiment: Antiviral activity against thymidine kinase expressing Varicella zoster virus Oka infected in human HEL cells assessed as inhibition of virus-induced cytopathic effect at <=100 uM; assay type: functional, organism-based
Method in brief: (§1)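 Confluent cell monolayers were inoculated with 100 CCID₅₀ of virus, and virus was adsorbed for 1 h. Residual virus was then removed and cells were incubated with serial compound concentrations ([…], ... µM). Cytopathicity was scored once it reached completion in untreated virus-infected control cultures.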

[5] = system: Human betaherpesvirus 5; experiment: Antiviral activity against HCMV Davis infected in HEL cells assessed as inhibition of virus-induced cytopathic effect at <=100 uM; assay type: functional, organism-based; method in brief: as §1
[6] = system: Sindbis virus; experiment: Antiviral activity against Sindbis virus infected in african green monkey Vero cells assessed as inhibition of virus-induced cytopathic effect at <=100 uM; assay type: functional, organism-based; method in brief: as §1
[7] = system: Human respirovirus 3; experiment: Antiviral activity against Parainfluenza virus type 3 infected in african green monkey Vero cells assessed as inhibition of virus-induced cytopathic effect at <=100 uM; assay type: functional, organism-based; method in brief: as §1
[8] = system: Coxsackievirus B4; experiment: Antiviral activity against Coxsackievirus B4 infected in human HeLa cells assessed as inhibition of virus-induced cytopathic effect at <=100 uM; assay type: functional, organism-based; method in brief: as §1
[9] = system: Respiratory syncytial virus; experiment: Antiviral activity against Respiratory syncytial virus infected in human HeLa cells assessed as inhibition of virus-induced cytopathic effect at <=100 uM; assay type: functional, organism-based; method in brief: as §1
[10] = system: Human betaherpesvirus 5; experiment: Antiviral activity against HCMV AD169 infected in HEL cells assessed as inhibition of virus-induced cytopathic effect at <=100 uM; assay type: functional, organism-based; method in brief: as §1
[11] = system: Human immunodeficiency virus 2; experiment: Antiviral activity against HIV2 ROD replication in human CEM cells assessed as virus-induced giant cell formation at <=100 uM after 4 days; assay type: functional, organism-based; details: CCRF-CEM
Method in brief: (§2)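 CEM cells (~3 × 10⁵ cells/cm³) were infected with 100 CCID₅₀/mL of HIV-1(III_B) or HIV-2(ROD) and seeded into wells containing compound dilutions. After 4 days at 37 °C, virus-induced giant cell formation was examined microscopically.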

[12] = system: Vesicular stomatitis virus; experiment: Antiviral activity against Vesicular stomatitis virus infected in HEL cells assessed as inhibition of virus-induced cytopathic effect at <=100 uM; assay type: functional, organism-based
[13] = Cytostatic activity against human Molt4/C8 cells at <=500 uM after 3 days by Coulter counting analysis; assay type: ADME, cell-based; details: molt-4, 72 h
Method in brief: (§3)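 Molt4/C8 or CEM lymphocytes were seeded at 75000 cells per well with varying compound concentrations. Viable cells were counted by Coulter counter after 3 days. CC₅₀ is the concentration inhibiting cell proliferation by 50%.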

[14] = system: Punta Toro virus; experiment: Antiviral activity against Punta Toro virus infected in african green monkey Vero cells assessed as inhibition of virus-induced cytopathic effect at <=100 uM; assay type: functional, organism-based; method in brief: as §1
[15] = system: CCRF-CEM; experiment: Cytostatic activity against human CEM cells at <=500 uM after 3 days by Coulter counting analysis; assay type: cell-based; details: 72 h; method in brief: as §3
[16] = system: Vaccinia virus; experiment: Antiviral activity against Vaccinia virus infected in HEL cells assessed as inhibition of virus-induced cytopathic effect at <=100 uM; assay type: functional, organism-based; details: Orthopoxvirus vaccinia
[17] = system: Human alphaherpesvirus 3; experiment: Antiviral activity against thymidine kinase deficient Varicella zoster virus 07/1 infected in human HEL cells assessed as inhibition of virus-induced cytopathic effect at <=100 uM; assay type: functional, organism-based; method in brief: as §1
[18] = system: Human immunodeficiency virus 1; experiment: Antiviral activity against HIV1 3B replication in human CEM cells assessed as virus-induced giant cell formation at <=100 uM after 4 days; assay type: functional, organism-based; details: CCRF-CEM; method in brief: as §2
[19] = system: L1210; experiment: Cytostatic activity against mouse L1210 cells at <=500 uM after 2 days by Coulter counting analysis; assay type: ADME, cell-based; details: l1210, 48 h
Method in brief: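 Murine leukemia L1210 cells were seeded at 50000 cells per well with varying compound concentrations. Viable cell number was counted by Coulter counter after 2 days.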

[20] = system: Vesicular stomatitis virus; experiment: Antiviral activity against Vesicular stomatitis virus infected in human HeLa cells assessed as inhibition of virus-induced cytopathic effect at <=100 uM; assay type: functional, organism-based
[21] = system: Mammalian orthoreovirus 3; experiment: Antiviral activity against Reovirus 3 infected in african green monkey Vero cells assessed as inhibition of virus-induced cytopathic effect at <=100 uM; assay type: functional, organism-based
[22] = system: Moloney murine sarcoma virus; experiment: Antiviral activity against Moloney sarcoma virus replication infected in mouse […] cells assessed as virus-induced transformation of cells at <=100 uM measured on day 6 postinfection; assay type: functional, organism-based
Method in brief: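 Murine C3H/3T3 embryo fibroblasts were grown to confluency and infected with Moloney murine sarcoma virus at 75 focus-forming units. Compound concentrations were then added, and virus-induced transformation was examined microscopically at day 6 postinfection.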

| Compound | Activity [1] | Activity [2] | Activity [3] | Activity [4] | Activity [5] | Activity [6] | Activity [7] | Activity [8] | Activity [9] | Activity [10] | Activity [11] | Activity [12] | Activity [13] | Activity [14] | Activity [15] | Activity [16] | Activity [17] | Activity [18] | Activity [19] | Activity [20] | other results |
| --- | --- | --- | --- | --- | --- | --- | --- | --- | --- | --- | --- | --- | --- | --- | --- | --- | --- | --- | --- | --- | --- |
| O=C1N([C@H]2C[C@H](O)[C@@H](CO)O2)C=CC(O)(c2ccccc2)C1(F)F (stereo partly drawn) | inactive | inactive | inactive | inactive | inactive | inactive | inactive | inactive | inactive | inactive | inactive | inactive | Not Active | inactive | Not Active | inactive | inactive | inactive | Not Active | inactive | Activity [21]: inactive; Activity [22]: inactive |
| NC(=O)Cc1ccn([C@@H]2O[C@H](CO)[C@@H](O)[C@H]2O)c(=O)c1F | inactive | inactive | inactive | inactive | inactive | inactive | inactive | inactive | inactive | inactive | inactive | inactive | Not Active | inactive | Not Active | inactive | inactive | inactive | Not Active | inactive | Activity [21]: inactive; Activity [22]: inactive |
| NC(=O)Cc1ccn([C@H]2C[C@H](O)[C@@H](CO)O2)c(=O)c1F | inactive | inactive | inactive | inactive | inactive | inactive | inactive | inactive | inactive | inactive | inactive | inactive | Not Active | inactive | Not Active | inactive | inactive | inactive | Not Active | inactive | Activity [21]: inactive; Activity [22]: inactive |
| O=c1c(F)c(O)ccn1[C@H]1C[C@H](O)[C@@H](CO)O1 | inactive | inactive | inactive | inactive | inactive | inactive | inactive | inactive | inactive | inactive | inactive | inactive | Not Active | inactive | Not Active | inactive | inactive | inactive | Not Active | inactive | Activity [21]: inactive; Activity [22]: inactive |
| C#CC1(O)C=CN([C@@H]2O[C@H](CO)[C@@H](O)[C@H]2O)C(=O)C1(F)F (stereo partly drawn) | inactive | inactive | inactive | inactive | inactive | inactive | inactive | inactive | inactive | inactive | inactive | inactive | Not Active | inactive | Not Active | inactive | inactive | inactive | Not Active | inactive | Activity [21]: inactive; Activity [22]: inactive |
| O=c1c(F)c(O)ccn1[C@@H]1O[C@H](CO)[C@@H](O)[C@@H]1O | inactive | inactive | inactive | inactive | inactive | inactive | inactive | inactive | inactive | inactive | inactive | inactive | Not Active | inactive | Not Active | inactive | inactive | inactive | Not Active | inactive | Activity [21]: inactive; Activity [22]: inactive |
| CC1(O)C=CN([C@@H]2O[C@H](CO)[C@@H](O)[C@H]2O)C(=O)C1(F)F (stereo partly drawn) | inactive | inactive | inactive | inactive | inactive | inactive | inactive | inactive | inactive | inactive | inactive | inactive | Not Active | inactive | Not Active | inactive | inactive | inactive | Not Active | inactive | Activity [21]: inactive; Activity [22]: inactive |
| NC(=O)Cc1ccn([C@@H]2O[C@H](CO)[C@@H](O)[C@@H]2O)c(=O)c1F | inactive | inactive | inactive | inactive | inactive | inactive | inactive | inactive | inactive | inactive | inactive | inactive | Not Active | inactive | Not Active | inactive | inactive | inactive | Not Active | inactive | Activity [21]: inactive; Activity [22]: inactive |
| CC1(O)C=CN([C@H]2C[C@H](O)[C@@H](CO)O2)C(=O)C1(F)F (stereo partly drawn) | inactive | inactive | inactive | inactive | inactive | inactive | inactive | inactive | inactive | inactive | inactive | inactive | Not Active | inactive | Not Active | inactive | inactive | inactive | Not Active | inactive | Activity [21]: inactive; Activity [22]: inactive |
